pEC50: −log10 of the molar value. Calls of active or inactive are those of the source. The rule behind the calls is not given here.
How the values were obtained:
[1] = test system: Human alphaherpesvirus 2; assay: Antiviral activity against Herpes simplex virus 2 strain G assessed as reduction of virus induced cytopathicity by cell based assay; format: functional, organism-based; settings: Human alphaherpesvirus 2, strain G
In short: (§1)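 Confluent cell monolayers infected with 100 CCID50 virus, or 20 PFU for plaque assays, then incubated with serial compound dilutions. Host cells listed for the non-HIV panel are HEL fibroblasts, Vero, HeLa, CRFK or MDCK. Cytopathicity is scored, or plaques counted for VZV, once infected untreated controls reach full CPE.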

[2] = test system: Human alphaherpesvirus 3; assay: Antiviral activity against Varicella-zoster virus strain OKA expressing thymidine kinase assessed as reduction of virus induced cytopathicity by cell based assay; format: functional; settings: Human alphaherpesvirus 3, strain Oka vaccine; in short: as §1
[3] = test system: FM3A; assay: Cytostatic activity against mouse FM3A cells; format: functional
[4] = test system: L1210; assay: Cytostatic activity against mouse L1210 cells; format: functional
[5] = test system: Human alphaherpesvirus 3; assay: Antiviral activity against thymidine kinase-deficient Varicella-zoster virus YS/R assessed as reduction of virus induced cytopathicity by cell based assay; format: functional, organism-based; settings: Human alphaherpesvirus 3, YS/R
[6] = test system: Respiratory syncytial virus; assay: Antiviral activity against Respiratory syncytial virus Long assessed as reduction of virus induced cytopathicity by cell based assay; format: functional, organism-based
In short: (§2)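 Confluent cell monolayers in 96-well plates (HEL, Vero, HeLa, CRFK or MDCK; the cell type per virus is not specified) infected with 100 CCID50 virus or 20 PFU and incubated with serial compound dilutions. Cytopathicity scored once it was complete in untreated infected controls.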

[7] = test system: Human betaherpesvirus 5; assay: Antiviral activity against Human cytomegalovirus Davis assessed as reduction of virus induced cytopathicity by cell based assay; format: functional, organism-based; settings: Human betaherpesvirus 5, Davis; in short: as §1
[8] = test system: Vaccinia virus; assay: Antiviral activity against Vaccinia virus Lederle assessed as reduction of virus induced cytopathicity by cell based assay; format: functional, organism-based; settings: Orthopoxvirus vaccinia; in short: as §1
[9] = test system: Human alphaherpesvirus 1; assay: Antiviral activity against Herpes simplex virus 1 strain KOS assessed as reduction of virus induced cytopathicity by cell based assay; format: functional, organism-based; settings: Human alphaherpesvirus 1, KOS; in short: as §1
[10] = test system: Human alphaherpesvirus 1; assay: Antiviral activity against thymidine kinase-deficient acyclovir-resistant Herpes simplex virus 1 strain KOS assessed as reduction of virus induced cytopathicity by cell based assay; format: functional, organism-based; settings: Human alphaherpesvirus 1, KOS; in short: as §1
[11] = Cytotoxicity against human HEL cells assessed as alteration of cell morphology after 3 days by microscopic analysis; format: cell-based
In short: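 MCC taken as the lowest compound concentration producing microscopically detectable alteration of HEL fibroblast morphology.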

[12] = test system: Human respirovirus 3; assay: Antiviral activity against Human parainfluenza virus 3 assessed as reduction of virus induced cytopathicity by cell based assay; format: functional, organism-based; in short: as §2
[13] = test system: Vesicular stomatitis virus; assay: Antiviral activity against Vesicular stomatitis virus assessed as reduction of virus induced cytopathicity by cell based assay; format: functional, organism-based; in short: as §1
[14] = test system: Sindbis virus; assay: Antiviral activity against Sindbis virus assessed as reduction of virus induced cytopathicity by cell based assay; format: functional, organism-based; in short: as §2
[15] = test system: Coxsackievirus B4; assay: Antiviral activity against Coxsackievirus B4 assessed as reduction of virus induced cytopathicity by cell based assay; format: functional, organism-based; in short: as §2
[16] = test system: Human betaherpesvirus 5; assay: Antiviral activity against Human cytomegalovirus strain AD169 assessed as reduction of virus induced cytopathicity by cell based assay; format: functional, organism-based; settings: Human betaherpesvirus 5, AD169; in short: as §1
[17] = test system: CCRF-CEM; assay: Cytostatic activity against human CEM cells; format: cell-based
[18] = test system: Mammalian orthoreovirus 1; assay: Antiviral activity against Reovirus-1 assessed as reduction of virus induced cytopathicity by cell based assay; format: functional, organism-based; in short: as §2
[19] = test system: Human alphaherpesvirus 3; assay: Antiviral activity against Varicella-zoster virus YS expressing thymidine kinase assessed as reduction of virus induced cytopathicity by cell based assay; format: functional, organism-based; settings: Human alphaherpesvirus 3, YS
[20] = test system: Punta Toro virus; assay: Antiviral activity against Punta Toro virus assessed as reduction of virus induced cytopathicity by cell based assay; format: functional, organism-based; in short: as §2
[21] = test system: HEL; assay: Cytotoxicity against human HEL cells after 3 days by coulter counter; format: cell-based; settings: 72 h
In short: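 HEL cells seeded at 5 × 10^3 cells/well and allowed to proliferate for 24 h, then exposed to a range of compound concentrations for 3 days at 37 °C. Cells counted with a Coulter counter.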

[22] = test system: Human alphaherpesvirus 3; assay: Antiviral activity against thymidine kinase-deficient Varicella-zoster virus 07/1 assessed as reduction of virus induced cytopathicity by cell based assay; format: functional, organism-based; settings: Human alphaherpesvirus 3, 07/1; in short: as §1
[23] = Selectivity index, ratio CC50 for human HEL cells to EC50 for thymidine kinase-deficient Varicella-zoster virus 07/1; format: toxicity, cell-based; settings: read-out: Ratio CC50/EC50
In short: (§3)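 HEL fibroblasts seeded at 5 × 10^3 cells/well and allowed to grow 24 h. Medium with compound dilutions is then added and cells are incubated 3 days at 37 °C before Coulter counting. CC50, the concentration halving cell number relative to untreated controls, is read from plots. SI is CC50 divided by the antiviral EC50 from the CPE or plaque-reduction assay in HEL cells.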

[24] = Selectivity index, ratio CC50 for human HEL cells to EC50 for Herpes simplex virus 1 strain KOS; format: toxicity, cell-based; settings: read-out: Ratio CC50/EC50; in short: as §3
[25] = Selectivity index, ratio CC50 for human HEL cells to EC50 for Human cytomegalovirus Davis; format: toxicity, cell-based; settings: read-out: Ratio CC50/EC50; in short: as §3
[26] = Selectivity index, ratio CC50 for human HEL cells to EC50 for Vaccinia virus Lederle; format: toxicity, cell-based; settings: read-out: Ratio CC50/EC50; in short: as §3
[27] = Selectivity index, ratio CC50 for human HEL cells to EC50 for Varicella-zoster virus YS expressing thymidine kinase; format: toxicity, cell-based; settings: read-out: Ratio CC50/EC50; in short: as §3
[28] = Selectivity index, ratio CC50 for human HEL cells to EC50 for thymidine kinase-deficient acyclovir-resistant Herpes simplex virus 1 strain KOS; format: toxicity, cell-based; settings: read-out: Ratio CC50/EC50; in short: as §3
[29] = Selectivity index, ratio CC50 for human HEL cells to EC50 for Varicella-zoster virus strain OKA expressing thymidine kinase; format: toxicity, cell-based; settings: read-out: Ratio CC50/EC50; in short: as §3
[30] = Selectivity index, ratio CC50 for human HEL cells to EC50 for thymidine kinase-deficient Varicella-zoster virus YS/R; format: toxicity, cell-based; settings: read-out: Ratio CC50/EC50; in short: as §3
[31] = Selectivity index, ratio CC50 for human HEL cells to EC50 for Herpes simplex virus 2 strain G; format: toxicity, cell-based; settings: read-out: Ratio CC50/EC50; in short: as §3
[32] = Selectivity index, ratio CC50 for human HEL cells to EC50 for Human cytomegalovirus strain AD169; format: toxicity, cell-based; settings: read-out: Ratio CC50/EC50; in short: as §3
[33] = test system: Human immunodeficiency virus 1; assay: Antiviral activity against Human immunodeficiency virus type1 3B infected in human CEM cells assessed as HIV-induced CEM giant cell formation after 4 days by microscopic analysis; format: functional, organism-based; settings: Human immunodeficiency virus 1, 3B, CCRF-CEM, 96 h
In short: (§4)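 Human CEM cells (~3 × 10^5 cells/ml) infected with 100 CCID50/ml of HIV-1 (IIIB) or HIV-2 (ROD), then seeded into wells holding compound dilutions. After 4 days at 37 °C, HIV-induced giant cell formation is scored by microscopy.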

[34] = test system: Human immunodeficiency virus 2; assay: Antiviral activity against Human immunodeficiency virus type 2 ROD infected in human CEM cells assessed as HIV-induced CEM giant cell formation after 4 days by microscopy; format: functional, organism-based; settings: Human immunodeficiency virus 2, ISOLATE ROD, CCRF-CEM, 96 h; in short: as §4

Nc1ncnc2c1ncn2CCOC(Cc1ccccc1)CP(=O)(O)O (stereo not given)
pEC50 [1]: 4.07
pEC50 [2]: 5.54
CC50 [3]: 90 µM
CC50 [4]: 273 µM
pEC50 [5]: 5.60
Activity [6]: inactive
pEC50 [7]: 4.17
pEC50 [8]: < 3.58
pEC50 [9]: 4.28
pEC50 [10]: 4.28
MCC at 72 h [11]: > 265 µM
Activity [12]: inactive
Activity [13]: inactive
Activity [14]: inactive
Activity [15]: inactive
pEC50 [16]: 4.23
CC50 [17]: 530 µM
Activity [18]: inactive
pEC50 [19]: 5.54
Activity [20]: inactive
CC50 [21]: ≥ 247 µM
pEC50 [22]: 5.33

Nc1ccn(C[C@@H](CO)OCP(=O)(O)O)c(=O)n1 [CIDOFOVIR]
pEC50 [1]: 6.05
pEC50 [2]: 6.54
selectivity ratio [23]: 880
pEC50 [7]: 6.15
selectivity ratio [24]: 322
pEC50 [9]: 5.89
pEC50 [10]: 6.00
MCC at 72 h [11]: > 317 µM
selectivity ratio [25]: 195
selectivity ratio [26]: 35
selectivity ratio [27]: 880
selectivity ratio [28]: 322
selectivity ratio [29]: 880
selectivity ratio [30]: 880
selectivity ratio [31]: 322
CC50 [21]: 254 µM
selectivity ratio [32]: 195
pEC50 [22]: 7.00

CCC(CP(=O)(O)O)OCCn1cnc2c(N)ncnc21 (stereo not given)
pEC50 [1]: 3.54
pEC50 [2]: 4.72
CC50 [3]: 432 µM
CC50 [4]: > 660 µM
pEC50 [5]: 4.37
Activity [6]: inactive
pEC50 [7]: 3.61
pEC50 [8]: < 3.50
pEC50 [9]: 3.62
pEC50 [10]: 3.60
MCC at 72 h [11]: > 317 µM
Activity [12]: inactive
Activity [13]: inactive
Activity [14]: inactive
Activity [15]: inactive
pEC50 [16]: 3.80
CC50 [17]: > 660 µM
Activity [18]: inactive
pEC50 [19]: 4.38
Activity [20]: inactive
CC50 [21]: > 317 µM
pEC50 [22]: 4.66

CC(CP(=O)(O)O)OCCn1cnc2c(N)ncnc21 (stereo not given)
pEC50 [1]: 5.64
pEC50 [2]: 7.15
selectivity ratio [23]: 120
CC50 [3]: 2.7 µM
CC50 [4]: 10 µM
pEC50 [5]: 7.15
Activity [6]: inactive
pEC50 [7]: 6.05
pEC50 [8]: 4.57
selectivity ratio [24]: 6
pEC50 [33]: 4.96
pEC50 [9]: 5.89
pEC50 [10]: 5.77
MCC at 72 h [11]: 322 µM
selectivity ratio [25]: 14
Activity [12]: inactive
selectivity ratio [26]: < 1
Activity [13]: inactive
selectivity ratio [27]: 120
Activity [14]: inactive
selectivity ratio [28]: 6
selectivity ratio [29]: 120
Activity [15]: inactive
selectivity ratio [30]: 120
CC50 [17]: 20 µM
selectivity ratio [31]: 6
Activity [18]: inactive
pEC50 [19]: 7.00
Activity [20]: inactive
CC50 [21]: 13 µM
pEC50 [34]: 5.05
selectivity ratio [32]: 14
pEC50 [22]: 6.96

From ChEMBL document CHEMBL1806434, “Acyclic nucleoside phosphonates with a branched 2-(2-phosphonoethoxy)ethyl chain: efficient synthesis and antiviral activity” (Bioorg Med Chem, 2011)
